The values that follow come from ChEMBL document CHEMBL1165965, “Synthesis and structure-activity relationships of 1,2,3,4-tetrahydropyrido[2,3-b]pyrazines as potent and selective inhibitors of the anaplastic lymphoma kinase” (Bioorg Med Chem, 2010).

Test [1] addresses Hepatocyte growth factor receptor (Homo sapiens) (UniProt P08581). As to the kind of experiment: Inhibition of MET at 1 uM. In a few lines:
(§1)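 Single-concentration screen on the Ambit KINOMEscan platform, run against a panel of 250–400 kinases. Per-kinase inhibition was also summarized as S(90), the fraction of kinases inhibited by more than 90%.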

Test [2] concerns the target Misshapen-like kinase 1 (Homo sapiens) (UniProt Q8N4C8). As to the kind of experiment: Inhibition of MINK at 1 uM.
The target in test [3] is Myosin light chain kinase, smooth muscle (Homo sapiens) (UniProt Q15746). Put plainly: Inhibition of MLCK at 1 uM.
Test [4] addresses Serine/threonine-protein kinase 38 (Homo sapiens) (UniProt Q15208). As to the kind of experiment: Inhibition of NDR1 at 1 uM.
Test [5] deals with Phosphatidylinositol 4-phosphate 5-kinase type-1 alpha (Homo sapiens) (UniProt Q99755). Put plainly: Inhibition of PIP5K1A at 1 uM.
Sequence of Phosphatidylinositol 4-phosphate 5-kinase type-1 alpha (Homo sapiens) (Q99755 whole entry): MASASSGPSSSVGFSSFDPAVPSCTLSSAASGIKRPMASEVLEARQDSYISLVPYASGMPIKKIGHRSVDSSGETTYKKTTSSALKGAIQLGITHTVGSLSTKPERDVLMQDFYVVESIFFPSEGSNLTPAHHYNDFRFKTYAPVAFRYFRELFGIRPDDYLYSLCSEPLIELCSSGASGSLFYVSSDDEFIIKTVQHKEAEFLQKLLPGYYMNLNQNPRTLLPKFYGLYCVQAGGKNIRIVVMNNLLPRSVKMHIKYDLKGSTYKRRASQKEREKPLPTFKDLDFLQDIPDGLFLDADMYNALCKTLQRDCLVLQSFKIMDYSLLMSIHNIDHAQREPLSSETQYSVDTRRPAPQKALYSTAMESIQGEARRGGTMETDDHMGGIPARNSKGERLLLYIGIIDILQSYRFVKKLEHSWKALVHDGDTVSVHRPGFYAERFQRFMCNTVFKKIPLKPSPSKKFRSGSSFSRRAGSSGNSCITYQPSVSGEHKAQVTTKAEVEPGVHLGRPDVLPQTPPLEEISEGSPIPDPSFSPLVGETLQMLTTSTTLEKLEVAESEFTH
For test [6], the target named is Serine/threonine-protein kinase PLK2 (Homo sapiens) (UniProt Q9NYY3). As to the kind of experiment: Inhibition of PLK2 at 1 uM.
Sequence of Serine/threonine-protein kinase PLK2 (Homo sapiens) (Q9NYY3 whole entry, looked up): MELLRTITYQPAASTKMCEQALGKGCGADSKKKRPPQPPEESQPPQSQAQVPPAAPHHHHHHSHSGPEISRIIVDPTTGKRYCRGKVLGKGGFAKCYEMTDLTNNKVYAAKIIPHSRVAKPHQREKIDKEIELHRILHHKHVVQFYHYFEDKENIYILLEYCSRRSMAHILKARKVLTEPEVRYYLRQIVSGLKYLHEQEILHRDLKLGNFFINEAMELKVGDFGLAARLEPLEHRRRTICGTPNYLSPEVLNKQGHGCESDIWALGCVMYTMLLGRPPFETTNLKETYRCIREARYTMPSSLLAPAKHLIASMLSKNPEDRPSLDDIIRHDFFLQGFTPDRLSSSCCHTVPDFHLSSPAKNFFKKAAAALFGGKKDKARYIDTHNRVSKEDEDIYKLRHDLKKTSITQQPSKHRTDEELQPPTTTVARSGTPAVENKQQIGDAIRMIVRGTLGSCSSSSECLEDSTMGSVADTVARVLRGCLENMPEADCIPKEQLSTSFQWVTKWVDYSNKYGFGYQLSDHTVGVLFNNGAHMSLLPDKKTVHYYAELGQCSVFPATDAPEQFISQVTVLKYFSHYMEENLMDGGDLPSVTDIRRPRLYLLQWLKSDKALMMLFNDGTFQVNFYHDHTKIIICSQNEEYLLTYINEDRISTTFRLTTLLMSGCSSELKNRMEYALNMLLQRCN
The target in test [7] is T1, Receptor-interacting serine/threonine-protein kinase 4 (Homo sapiens) (UniProt P57078).
T1 sequence (whole entry): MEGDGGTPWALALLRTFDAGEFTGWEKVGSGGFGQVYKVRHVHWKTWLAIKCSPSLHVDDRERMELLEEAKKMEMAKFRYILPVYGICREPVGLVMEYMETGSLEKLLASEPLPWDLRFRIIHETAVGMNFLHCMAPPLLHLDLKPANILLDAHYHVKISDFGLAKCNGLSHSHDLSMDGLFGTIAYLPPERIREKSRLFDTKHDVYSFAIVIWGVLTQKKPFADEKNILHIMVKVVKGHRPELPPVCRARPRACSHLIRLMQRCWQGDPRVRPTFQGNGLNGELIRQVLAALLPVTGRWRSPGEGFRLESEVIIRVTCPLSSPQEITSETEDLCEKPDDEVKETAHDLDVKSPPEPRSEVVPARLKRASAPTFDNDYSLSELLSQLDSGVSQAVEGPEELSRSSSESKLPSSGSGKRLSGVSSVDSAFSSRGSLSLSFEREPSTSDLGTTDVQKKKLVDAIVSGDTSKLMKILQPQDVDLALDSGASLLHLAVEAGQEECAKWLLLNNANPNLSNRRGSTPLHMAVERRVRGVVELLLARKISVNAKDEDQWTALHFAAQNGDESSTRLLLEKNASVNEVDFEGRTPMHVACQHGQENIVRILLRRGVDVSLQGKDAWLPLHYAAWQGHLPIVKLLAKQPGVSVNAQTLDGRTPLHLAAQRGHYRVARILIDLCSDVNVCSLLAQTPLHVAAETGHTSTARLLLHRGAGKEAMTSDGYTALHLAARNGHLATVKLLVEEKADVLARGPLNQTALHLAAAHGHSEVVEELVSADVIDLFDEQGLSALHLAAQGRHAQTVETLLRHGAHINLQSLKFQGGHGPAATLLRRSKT
As to the kind of experiment: Inhibition of RIPK4 at 1 uM.

Test [8] deals with STE20-like serine/threonine-protein kinase (Homo sapiens) (UniProt Q9H2G2). Put plainly: Inhibition of SLK at 1 uM.
For test [9], the target named is BDNF/NT-3 growth factors receptor (Homo sapiens) (UniProt Q16620). Put plainly: Inhibition of TRKB at 1 uM. In a few lines:
as §1

Test [10] addresses Activin receptor type-1-like (Homo sapiens) (UniProt P37023). As to the kind of experiment: Inhibition of ACVRL1 at 1 uM. In a few lines:
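Ambit KINOMEscan screen at a single concentration across a 250–400 kinase panel, recorded as percent inhibition. Selectivity was expressed as S(90), the fraction of kinases inhibited >90%.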

Test [11] addresses Citron Rho-interacting kinase (Homo sapiens) (UniProt O14578). As to the kind of experiment: Inhibition of CIT at 1 uM.
In test [12] the target is Dual specificity tyrosine-phosphorylation-regulated kinase 1B (Homo sapiens) (UniProt Q9Y463). As to the kind of experiment: Inhibition of DYRK1B at 1 uM.
Sequence of Dual specificity tyrosine-phosphorylation-regulated kinase 1B (Homo sapiens) (Q9Y463 whole entry, looked up): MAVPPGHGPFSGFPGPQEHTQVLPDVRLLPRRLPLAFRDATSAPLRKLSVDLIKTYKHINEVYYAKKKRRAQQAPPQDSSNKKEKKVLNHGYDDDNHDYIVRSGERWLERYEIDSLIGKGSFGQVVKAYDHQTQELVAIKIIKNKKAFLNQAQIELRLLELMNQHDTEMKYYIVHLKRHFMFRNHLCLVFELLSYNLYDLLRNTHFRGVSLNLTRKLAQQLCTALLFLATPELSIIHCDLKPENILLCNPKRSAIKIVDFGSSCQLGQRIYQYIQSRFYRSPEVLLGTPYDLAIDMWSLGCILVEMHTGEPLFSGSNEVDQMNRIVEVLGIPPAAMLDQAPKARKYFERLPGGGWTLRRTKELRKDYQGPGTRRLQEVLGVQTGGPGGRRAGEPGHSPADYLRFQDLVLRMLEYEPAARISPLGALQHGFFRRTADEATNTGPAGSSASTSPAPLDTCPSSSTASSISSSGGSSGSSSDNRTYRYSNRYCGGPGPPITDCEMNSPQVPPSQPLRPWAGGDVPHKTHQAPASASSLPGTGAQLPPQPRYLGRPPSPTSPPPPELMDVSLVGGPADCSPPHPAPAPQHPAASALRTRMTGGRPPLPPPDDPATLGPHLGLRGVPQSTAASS
The subject of test [13] is Epidermal growth factor receptor (Homo sapiens), P00533 [L861Q]. Put plainly: Inhibition of EGFR L861Q mutant at 1 uM. Type of test: protein assay. In a few lines: (§2)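 Single-concentration screen using Ambit Bioscience KINOMEscan technology across a panel of 250–400 kinases. Per-kinase inhibition from this screen was summarized as S(90), the fraction of kinases inhibited by more than 90%.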

For test [14], the target named is T2, Ephrin type-B receptor 3 (Homo sapiens) (UniProt P54753).
T2 sequence (whole entry): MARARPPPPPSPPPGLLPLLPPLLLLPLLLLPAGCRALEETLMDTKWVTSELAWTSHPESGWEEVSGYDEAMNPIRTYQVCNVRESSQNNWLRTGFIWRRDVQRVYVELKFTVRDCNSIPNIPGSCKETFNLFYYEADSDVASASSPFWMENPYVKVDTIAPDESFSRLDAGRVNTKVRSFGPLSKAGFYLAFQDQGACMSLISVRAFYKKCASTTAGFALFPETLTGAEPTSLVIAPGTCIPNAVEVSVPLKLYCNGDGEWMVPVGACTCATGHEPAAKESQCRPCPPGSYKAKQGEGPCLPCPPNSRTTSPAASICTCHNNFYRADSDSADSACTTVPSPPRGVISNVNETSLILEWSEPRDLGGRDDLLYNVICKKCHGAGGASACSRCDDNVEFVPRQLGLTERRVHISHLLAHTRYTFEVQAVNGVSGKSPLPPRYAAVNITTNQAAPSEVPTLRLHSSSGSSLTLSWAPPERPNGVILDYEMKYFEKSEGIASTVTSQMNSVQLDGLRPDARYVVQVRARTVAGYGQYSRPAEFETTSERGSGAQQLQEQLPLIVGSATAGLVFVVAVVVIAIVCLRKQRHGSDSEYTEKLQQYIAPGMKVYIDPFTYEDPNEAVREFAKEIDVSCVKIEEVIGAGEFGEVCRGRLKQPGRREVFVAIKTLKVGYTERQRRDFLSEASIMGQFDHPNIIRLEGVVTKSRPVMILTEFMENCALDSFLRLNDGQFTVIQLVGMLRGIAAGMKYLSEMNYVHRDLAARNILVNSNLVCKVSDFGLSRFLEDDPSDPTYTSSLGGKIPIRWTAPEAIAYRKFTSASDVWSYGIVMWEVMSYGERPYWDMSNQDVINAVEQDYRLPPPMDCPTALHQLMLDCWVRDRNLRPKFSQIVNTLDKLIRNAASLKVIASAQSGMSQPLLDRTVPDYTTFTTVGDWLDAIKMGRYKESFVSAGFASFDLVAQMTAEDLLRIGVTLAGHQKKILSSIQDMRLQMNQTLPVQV
Put plainly: Inhibition of EPHB3 at 1 uM. In a few lines:
as §2

Test [15] deals with Mitogen-activated protein kinase 7 (Homo sapiens) (UniProt Q13164). As to the kind of experiment: Inhibition of ERK5 at 1 uM.
Test [16] has as its target Focal adhesion kinase 1 (Homo sapiens) (UniProt Q05397). Put plainly: Inhibition of FAK at 1 uM. In a few lines:
as §2

Sequence of Misshapen-like kinase 1 (Homo sapiens) (Q8N4C8 whole entry, looked up): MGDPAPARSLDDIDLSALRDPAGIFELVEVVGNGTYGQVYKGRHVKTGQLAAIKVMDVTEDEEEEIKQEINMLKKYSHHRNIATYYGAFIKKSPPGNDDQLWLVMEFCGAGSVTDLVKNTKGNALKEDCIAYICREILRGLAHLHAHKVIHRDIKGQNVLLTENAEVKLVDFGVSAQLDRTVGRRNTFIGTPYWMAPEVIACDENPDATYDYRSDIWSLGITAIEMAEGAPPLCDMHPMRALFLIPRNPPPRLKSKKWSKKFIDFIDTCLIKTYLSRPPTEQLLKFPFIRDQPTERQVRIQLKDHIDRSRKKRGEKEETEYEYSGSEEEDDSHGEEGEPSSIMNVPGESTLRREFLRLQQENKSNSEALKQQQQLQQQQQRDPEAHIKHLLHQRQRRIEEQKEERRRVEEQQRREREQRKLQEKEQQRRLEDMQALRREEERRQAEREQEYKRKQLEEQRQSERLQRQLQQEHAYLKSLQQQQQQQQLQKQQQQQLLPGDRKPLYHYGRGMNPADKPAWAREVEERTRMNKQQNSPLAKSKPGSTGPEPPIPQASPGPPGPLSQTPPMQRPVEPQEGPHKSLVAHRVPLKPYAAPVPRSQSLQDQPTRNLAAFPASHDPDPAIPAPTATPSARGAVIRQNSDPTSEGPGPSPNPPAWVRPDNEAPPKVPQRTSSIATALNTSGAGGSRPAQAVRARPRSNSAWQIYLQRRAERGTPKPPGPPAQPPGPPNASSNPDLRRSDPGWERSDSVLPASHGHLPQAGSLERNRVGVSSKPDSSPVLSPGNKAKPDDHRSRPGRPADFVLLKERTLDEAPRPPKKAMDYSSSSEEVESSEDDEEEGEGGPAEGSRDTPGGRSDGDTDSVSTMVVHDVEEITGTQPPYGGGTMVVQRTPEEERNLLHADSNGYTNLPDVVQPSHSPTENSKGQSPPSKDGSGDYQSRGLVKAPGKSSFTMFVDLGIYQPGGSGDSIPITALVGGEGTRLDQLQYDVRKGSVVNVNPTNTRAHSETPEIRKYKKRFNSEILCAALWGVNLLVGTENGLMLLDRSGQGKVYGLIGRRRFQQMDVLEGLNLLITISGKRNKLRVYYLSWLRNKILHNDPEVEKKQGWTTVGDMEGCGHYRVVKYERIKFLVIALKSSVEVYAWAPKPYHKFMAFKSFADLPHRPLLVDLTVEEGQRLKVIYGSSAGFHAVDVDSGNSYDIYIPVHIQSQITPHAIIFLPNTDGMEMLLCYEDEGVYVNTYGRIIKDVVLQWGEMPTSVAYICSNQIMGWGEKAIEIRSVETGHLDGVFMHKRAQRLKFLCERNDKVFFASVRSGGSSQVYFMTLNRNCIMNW
Sequence of Hepatocyte growth factor receptor (Homo sapiens) (P08581 whole entry): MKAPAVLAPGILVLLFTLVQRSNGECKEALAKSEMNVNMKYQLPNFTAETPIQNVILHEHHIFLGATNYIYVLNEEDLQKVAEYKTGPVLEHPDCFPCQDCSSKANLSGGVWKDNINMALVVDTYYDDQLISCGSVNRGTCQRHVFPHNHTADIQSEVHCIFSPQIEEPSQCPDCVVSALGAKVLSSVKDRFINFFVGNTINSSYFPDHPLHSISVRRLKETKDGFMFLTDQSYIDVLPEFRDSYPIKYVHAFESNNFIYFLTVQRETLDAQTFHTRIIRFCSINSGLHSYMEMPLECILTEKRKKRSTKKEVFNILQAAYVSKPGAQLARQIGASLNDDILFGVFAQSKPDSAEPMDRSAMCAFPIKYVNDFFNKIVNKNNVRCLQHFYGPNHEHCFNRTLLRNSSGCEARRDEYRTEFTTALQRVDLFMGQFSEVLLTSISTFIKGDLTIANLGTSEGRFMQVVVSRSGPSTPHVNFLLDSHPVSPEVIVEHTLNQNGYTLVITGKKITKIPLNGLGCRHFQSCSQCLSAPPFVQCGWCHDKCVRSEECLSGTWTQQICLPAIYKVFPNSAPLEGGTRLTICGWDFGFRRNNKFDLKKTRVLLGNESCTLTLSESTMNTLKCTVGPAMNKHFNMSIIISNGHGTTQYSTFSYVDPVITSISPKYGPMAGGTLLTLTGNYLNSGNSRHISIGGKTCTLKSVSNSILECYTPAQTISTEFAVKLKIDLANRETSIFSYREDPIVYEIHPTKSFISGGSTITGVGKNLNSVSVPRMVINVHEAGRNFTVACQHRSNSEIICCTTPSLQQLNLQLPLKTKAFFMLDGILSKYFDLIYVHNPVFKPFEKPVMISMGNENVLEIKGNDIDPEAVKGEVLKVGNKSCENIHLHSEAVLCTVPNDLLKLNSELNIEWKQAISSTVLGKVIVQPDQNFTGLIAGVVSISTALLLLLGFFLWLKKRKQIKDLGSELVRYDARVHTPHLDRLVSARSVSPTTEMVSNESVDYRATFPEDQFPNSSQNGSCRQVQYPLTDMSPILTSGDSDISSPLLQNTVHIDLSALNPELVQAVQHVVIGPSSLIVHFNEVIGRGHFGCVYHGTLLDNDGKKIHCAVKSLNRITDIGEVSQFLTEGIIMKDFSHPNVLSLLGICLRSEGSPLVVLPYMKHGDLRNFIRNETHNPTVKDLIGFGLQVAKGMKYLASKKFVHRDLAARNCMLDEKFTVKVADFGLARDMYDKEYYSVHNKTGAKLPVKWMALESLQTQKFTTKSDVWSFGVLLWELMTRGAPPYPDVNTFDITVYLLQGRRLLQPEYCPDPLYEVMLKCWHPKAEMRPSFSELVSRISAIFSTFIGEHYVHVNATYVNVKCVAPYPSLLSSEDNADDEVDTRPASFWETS
Sequence of Activin receptor type-1-like (Homo sapiens) (P37023 whole entry): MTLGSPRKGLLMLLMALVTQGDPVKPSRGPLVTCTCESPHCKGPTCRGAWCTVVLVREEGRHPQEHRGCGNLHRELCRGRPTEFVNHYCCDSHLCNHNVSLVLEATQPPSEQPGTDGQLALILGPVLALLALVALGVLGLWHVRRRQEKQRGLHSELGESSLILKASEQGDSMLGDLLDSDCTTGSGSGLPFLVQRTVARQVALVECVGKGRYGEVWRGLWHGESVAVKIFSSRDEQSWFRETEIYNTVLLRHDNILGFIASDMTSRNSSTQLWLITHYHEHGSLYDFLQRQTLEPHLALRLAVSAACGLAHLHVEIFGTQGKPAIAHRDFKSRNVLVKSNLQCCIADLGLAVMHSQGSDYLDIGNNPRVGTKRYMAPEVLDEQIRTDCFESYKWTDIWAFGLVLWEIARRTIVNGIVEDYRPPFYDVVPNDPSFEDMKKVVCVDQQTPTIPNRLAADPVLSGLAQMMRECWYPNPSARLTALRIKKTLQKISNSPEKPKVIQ

The term inhibition denotes the change of the read-out against control, counted positive when it falls. Low readings indicate little suppression, high ones strong suppression. Regarding `CN1CCN(c2ccc(-c3cnc4c(c3)N(Cc3cc(Cl)ccc3C(F)(F)F)CCN4)cn2)CC1`, the inhibition is 82% in [1]; < 50% in [2]; < 50% in test [3]; < 50% in test [4]; < 50% in [5]; < 50% in test [6]. Besides, the inhibition in test [7], in test [8], in test [9], in test [10], in [11] and in test [12] was < 50% each time. Besides, the inhibition in test [13] was < 50%; in test [14] it was < 50%; in test [15] it was < 50%; in [16], 98%.
